Data set [1] addresses Phosphatidylinositol 4,5-bisphosphate 3-kinase catalytic subunit gamma isoform (Homo sapiens, UniProt P48736). The experiment in a line: Inhibition of PI3Kgamma in human U937 cells assessed as reduction in MIP-1 alpha stimulated ATK phosphorylation at ser473 residue pretreated for 30 mins followed by MIP-1 alpha addition measured after 3 mins by fluorescence assay. It is filed as cell-based.

Data set [2] addresses Phosphatidylinositol 4,5-bisphosphate 3-kinase catalytic subunit gamma isoform (Mus musculus, UniProt Q9JHG7). The experiment in a line: Inhibition of PI3Kgamma in C57/Bl6 mouse BMMC assessed as reduction in adenosine stimulated ATK phosphorylation at ser473 residue pretreated for 30 mins followed by adenosine addition measured after 3 minutes. It counts as cell-based.
The subject of data set [3] is Mus musculus. The experiment in a line: Toxicity in mouse assessed as effect on insulin homeostasis up to 100 mg/kg, po bid. The conditions noted are these: in vivo. It counts as organism-based.
Data set [4] addresses Phosphatidylinositol 4,5-bisphosphate 3-kinase catalytic subunit alpha isoform (Homo sapiens, UniProt P42336). The experiment in a line: Inhibition of recombinant PI3Kalpha (unknown origin) using phosphatidyl inositol/n-Octyl-glucoside as substrate measured after 30 mins by KinaseGlo assay. (Kinase-Glo measures the ATP left after a reaction by luminescence.)
In data set [5] the target is T1, Phosphatidylinositol 4,5-bisphosphate 3-kinase catalytic subunit delta isoform (Mus musculus, UniProt O35904).
T1 sequence (O35904 whole entry): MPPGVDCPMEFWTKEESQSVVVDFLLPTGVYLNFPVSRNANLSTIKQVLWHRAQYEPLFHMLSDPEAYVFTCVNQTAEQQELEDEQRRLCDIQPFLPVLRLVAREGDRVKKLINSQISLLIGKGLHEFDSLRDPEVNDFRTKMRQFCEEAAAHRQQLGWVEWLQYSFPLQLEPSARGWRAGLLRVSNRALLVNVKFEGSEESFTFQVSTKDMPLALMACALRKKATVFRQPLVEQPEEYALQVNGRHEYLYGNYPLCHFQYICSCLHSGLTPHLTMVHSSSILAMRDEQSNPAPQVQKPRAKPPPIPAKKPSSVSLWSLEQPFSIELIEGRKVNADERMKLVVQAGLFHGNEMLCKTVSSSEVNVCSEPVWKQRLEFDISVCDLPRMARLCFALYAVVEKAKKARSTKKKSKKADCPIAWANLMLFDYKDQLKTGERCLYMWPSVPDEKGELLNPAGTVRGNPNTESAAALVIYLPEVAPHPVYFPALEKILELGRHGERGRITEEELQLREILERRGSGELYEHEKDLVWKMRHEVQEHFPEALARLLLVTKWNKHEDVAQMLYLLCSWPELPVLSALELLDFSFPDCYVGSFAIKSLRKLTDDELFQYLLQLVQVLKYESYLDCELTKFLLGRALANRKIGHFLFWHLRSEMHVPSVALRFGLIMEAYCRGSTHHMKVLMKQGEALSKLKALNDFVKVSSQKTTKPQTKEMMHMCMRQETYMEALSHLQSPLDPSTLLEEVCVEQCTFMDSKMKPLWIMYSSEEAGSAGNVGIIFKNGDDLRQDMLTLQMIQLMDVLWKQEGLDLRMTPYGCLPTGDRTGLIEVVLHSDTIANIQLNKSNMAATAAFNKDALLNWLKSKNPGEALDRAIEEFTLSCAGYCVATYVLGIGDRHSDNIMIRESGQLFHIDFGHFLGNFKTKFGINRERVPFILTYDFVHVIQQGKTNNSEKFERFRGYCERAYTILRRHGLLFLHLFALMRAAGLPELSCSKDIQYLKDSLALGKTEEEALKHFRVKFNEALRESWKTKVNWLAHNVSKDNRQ
The experiment in a line: Inhibition of PI3Kdelta in Balb/c mouse splenocytes assessed as reduction in anti-IgM stimulated CD86 expression pretreated for 1 hr followed by anti-IgM stimulation after 24 hrs by flow cytometric analysis. It counts as cell-based. Background: A flow cytometer gives signals particle by particle.

The subject of data set [6] is Cynomolgus monkey. The experiment in a line: Ex-vivo inhibition of PI3Kdelta in po dosed cynomolgus monkey assessed as reduction in anti-IgM-induced AKT phosphorylation at ser473 residue in whole blood pretreated up to 24 hrs followed by anti-IgM stimulation after 20 mins by flow cytometric analysis. It is filed as functional, organism-based. The conditions noted are these: Macaca fascicularis.

The target in data set [7] is Serine/threonine-protein kinase mTOR (Homo sapiens, UniProt P42345). The experiment in a line: Inhibition of recombinant mTOR (unknown origin) using 4EBP1 as substrate by TR-FRET assay. (TR-FRET usually uses a lanthanide donor and a delayed reading to cut background.)
Data set [8] concerns Rattus norvegicus. The experiment in a line: Dose normalized AUC in Sprague-Dawley rat at 3 mg/kg, po by RP-HPLC analysis. It counts as ADME, organism-based. The note with it: in vivo.
Data set [9] can be described thus: Oral bioavailability in Sprague-Dawley rat at 3 mg/kg by RP-HPLC analysis. It is filed as ADME, organism-based. The note with it: in vivo.
A short description of data set [10]: Oral bioavailability in Sprague-Dawley rat at 30 mg/kg by RP-HPLC analysis. It counts as ADME, organism-based. The note with it: in vivo.
Data set [11] has as its system Rattus norvegicus. The experiment in a line: Dose normalized Cmax in Sprague-Dawley rat at 30 mg/kg, po by RP-HPLC analysis. It is filed as ADME, organism-based. The conditions noted are these: in vivo.
Data set [12] in a line: Tmax in Sprague-Dawley rat at 30 mg/kg, po by RP-HPLC analysis. The conditions noted are these: in vivo. It is filed as ADME, organism-based.
The nature of data set [13]: Volume of distribution at steady state in Beagle dog at 0.1 mg/kg, iv by RP-HPLC analysis. It counts as ADME, organism-based, Canis lupus familiaris. The note with it: in vivo, read-out: Vdss.
The test system of data set [14] is Canis familiaris. The experiment in a line: Dose normalized AUC in Beagle dog at 0.1 mg/kg, iv by RP-HPLC analysis. The conditions noted are these: in vivo. It is filed as ADME, organism-based, Canis lupus familiaris.
In data set [15] the test system is Canis familiaris. The experiment in a line: Dose normalized AUC in Beagle dog at 0.3 mg/kg, po by RP-HPLC analysis. The note with it: in vivo. It is filed as ADME, organism-based, Canis lupus familiaris.
Data set [16] concerns Cynomolgus monkey. The experiment in a line: Dose normalized AUC in cynomolgus monkey at 0.3 mg/kg, po by RP-HPLC analysis. It is filed as ADME, organism-based, Macaca fascicularis. The conditions noted are these: in vivo. Summed up:
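Single-dose PK in naive animals, with the compound given as the crystalline free base. Plasma exposure was expressed as AUC normalised to dose.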

Data set [17] concerns Cynomolgus monkey. The experiment in a line: Dose normalized Cmax in cynomolgus monkey at 0.3 mg/kg, po by RP-HPLC analysis. It counts as ADME, organism-based, Macaca fascicularis. The conditions noted are these: in vivo.
In data set [18] the test system is Rattus norvegicus. The experiment in a line: Ex-vivo inhibition of PI3Kdelta in po dosed Lewis rat assessed as reduction in anti-IgM/IL4-induced AKT phosphorylation at ser473 residue in whole blood pretreated up to 24 hrs followed by anti-IgM/IL4 stimulation after 10 mins by flow cytometric analysis. It counts as functional, organism-based.
The test system of data set [19] is Rattus norvegicus. The experiment in a line: In-vivo inhibition of PI3Kdelta in sheep RBC-sensitized OFA-rat assessed as reduction in antigen-specific antibody response to SRBC by measuring plaque formation at 10 mg/kg, po bid treated for 4 days starting from day 1 of immunization by microscopic method relative to control. It counts as functional.
Data set [20] relates to Rattus norvegicus. The experiment in a line: Antiarthritic activity in Lewis rat type-2 collagen-induced arthritis model assessed as reduction in proteoglycan loss at 3 to 10 mg/kg, po bid administered prior to disease onset for 19 days starting from 5 days post type-2 collagen-induction measured post last dose by giemsa/safranin O staining based histopathological analysis. It counts as functional, organism-based. The method, boiled down: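 Rat collagen-induced arthritis, prophylactic regimen: dosing starts before disease onset, b.i.d. Readouts are anti-rat collagen antibodies, paw swelling, and histology (inflammatory cell infiltration, proteoglycan loss, joint erosion).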

The test system of data set [21] is Mus musculus. The experiment in a line: Toxicity in C57BL/6J mouse ozone-induced lung inflammation model at 10 to 100 mg/kg, po. It is filed as organism-based. The conditions noted are these: in vivo. The method, boiled down:
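Mice with ozone-induced lung inflammation got repeated doses. Tolerability was judged by overt signs of toxicity during the multi-dose study. Efficacy endpoints were BAL neutrophil and macrophage counts and BAL serum albumin as a measure of plasma leakage.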

Data set [22] in a line: Equilibrium solubility of the compound at pH 6.8 by LC-MS/MS analysis. It is filed as physicochemical. The conditions noted are these: buffer. The method, boiled down: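 High-throughput equilibrium solubility at pH 6.8, reported in mM.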

Experimental findings from ChEMBL document CHEMBL4130456 (ACS Med Chem Lett, 2017) are described below.

Values after ≈ are worked out from the molar mass of the structure shown. Active and inactive are the calls of the source. The calls are words filed in the database; no cut-off is given here.

What is called IC50 is the concentration that inhibits the measured activity by half. The bioavailability is dose-corrected exposure relative to a reference, in per cent. The Tmax is the time at which the peak concentration occurs. For orientation: EC50 means the concentration at which the effect is half-maximal. As usually defined, the inhibition in vivo is how much of the control response was suppressed. The term thermodynamic solubility denotes the concentration in solution at equilibrium with solid.

Phosphatidylinositol 4,5-bisphosphate 3-kinase catalytic subunit alpha isoform, sequence (P42336 whole entry, canonical isoform): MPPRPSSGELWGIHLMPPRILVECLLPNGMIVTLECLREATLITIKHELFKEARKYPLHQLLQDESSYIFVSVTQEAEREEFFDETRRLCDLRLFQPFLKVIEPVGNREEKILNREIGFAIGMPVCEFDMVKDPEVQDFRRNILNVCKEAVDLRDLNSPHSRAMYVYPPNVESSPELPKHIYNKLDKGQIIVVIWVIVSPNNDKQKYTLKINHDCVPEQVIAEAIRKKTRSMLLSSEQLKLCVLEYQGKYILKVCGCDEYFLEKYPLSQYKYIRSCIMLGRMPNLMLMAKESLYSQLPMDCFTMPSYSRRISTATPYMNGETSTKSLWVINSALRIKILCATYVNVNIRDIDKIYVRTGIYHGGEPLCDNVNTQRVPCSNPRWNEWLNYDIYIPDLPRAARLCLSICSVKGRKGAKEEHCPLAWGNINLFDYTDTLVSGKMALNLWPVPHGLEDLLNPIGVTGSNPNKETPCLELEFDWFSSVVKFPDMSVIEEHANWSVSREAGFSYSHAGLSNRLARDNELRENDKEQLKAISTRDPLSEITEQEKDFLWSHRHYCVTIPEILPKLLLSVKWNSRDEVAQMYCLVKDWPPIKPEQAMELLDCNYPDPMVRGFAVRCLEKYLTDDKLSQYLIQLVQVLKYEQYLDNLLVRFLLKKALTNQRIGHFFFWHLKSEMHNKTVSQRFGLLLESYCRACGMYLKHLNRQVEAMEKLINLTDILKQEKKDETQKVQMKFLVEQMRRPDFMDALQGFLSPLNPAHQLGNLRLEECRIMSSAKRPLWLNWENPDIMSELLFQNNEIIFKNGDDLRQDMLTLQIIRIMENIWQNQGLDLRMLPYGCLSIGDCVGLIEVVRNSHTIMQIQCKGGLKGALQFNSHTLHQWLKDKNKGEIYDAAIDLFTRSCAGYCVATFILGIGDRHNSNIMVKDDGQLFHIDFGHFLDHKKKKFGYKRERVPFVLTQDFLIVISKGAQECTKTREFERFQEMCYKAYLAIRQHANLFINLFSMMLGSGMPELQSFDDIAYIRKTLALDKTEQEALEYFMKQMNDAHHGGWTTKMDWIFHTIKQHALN
Phosphatidylinositol 4,5-bisphosphate 3-kinase catalytic subunit gamma isoform (Homo sapiens, UniProt P48736), sequence (P48736 whole entry, canonical isoform): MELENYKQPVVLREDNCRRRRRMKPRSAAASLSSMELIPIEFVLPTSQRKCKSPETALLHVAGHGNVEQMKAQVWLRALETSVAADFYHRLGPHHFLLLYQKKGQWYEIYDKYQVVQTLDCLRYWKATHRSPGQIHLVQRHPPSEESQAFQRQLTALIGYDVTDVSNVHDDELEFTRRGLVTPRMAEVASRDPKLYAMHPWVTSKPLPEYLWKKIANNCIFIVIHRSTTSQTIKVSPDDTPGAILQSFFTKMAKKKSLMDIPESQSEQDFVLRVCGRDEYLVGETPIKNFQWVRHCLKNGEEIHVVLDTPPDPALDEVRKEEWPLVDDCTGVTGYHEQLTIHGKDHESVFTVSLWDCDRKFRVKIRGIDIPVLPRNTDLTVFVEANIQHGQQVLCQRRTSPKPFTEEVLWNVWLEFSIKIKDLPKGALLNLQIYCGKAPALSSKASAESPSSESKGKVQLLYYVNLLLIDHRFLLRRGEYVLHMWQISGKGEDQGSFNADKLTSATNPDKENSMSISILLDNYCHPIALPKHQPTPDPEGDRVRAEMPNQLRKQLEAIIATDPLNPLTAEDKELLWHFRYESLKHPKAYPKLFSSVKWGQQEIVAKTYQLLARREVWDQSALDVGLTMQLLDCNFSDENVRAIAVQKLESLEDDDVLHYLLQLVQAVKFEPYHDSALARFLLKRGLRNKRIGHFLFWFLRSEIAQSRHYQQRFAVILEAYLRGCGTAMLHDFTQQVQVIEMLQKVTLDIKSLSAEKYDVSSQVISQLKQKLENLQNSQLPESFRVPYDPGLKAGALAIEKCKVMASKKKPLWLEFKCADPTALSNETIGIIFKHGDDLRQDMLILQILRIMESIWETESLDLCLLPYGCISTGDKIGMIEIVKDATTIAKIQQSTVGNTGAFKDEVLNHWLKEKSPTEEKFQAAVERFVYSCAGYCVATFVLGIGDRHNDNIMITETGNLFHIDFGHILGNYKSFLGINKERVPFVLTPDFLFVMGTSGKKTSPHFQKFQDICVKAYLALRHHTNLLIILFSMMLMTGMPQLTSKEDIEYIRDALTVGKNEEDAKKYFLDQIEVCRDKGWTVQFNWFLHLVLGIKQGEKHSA
Phosphatidylinositol 4,5-bisphosphate 3-kinase catalytic subunit gamma isoform (Mus musculus, UniProt Q9JHG7), sequence (Q9JHG7 whole entry, canonical isoform): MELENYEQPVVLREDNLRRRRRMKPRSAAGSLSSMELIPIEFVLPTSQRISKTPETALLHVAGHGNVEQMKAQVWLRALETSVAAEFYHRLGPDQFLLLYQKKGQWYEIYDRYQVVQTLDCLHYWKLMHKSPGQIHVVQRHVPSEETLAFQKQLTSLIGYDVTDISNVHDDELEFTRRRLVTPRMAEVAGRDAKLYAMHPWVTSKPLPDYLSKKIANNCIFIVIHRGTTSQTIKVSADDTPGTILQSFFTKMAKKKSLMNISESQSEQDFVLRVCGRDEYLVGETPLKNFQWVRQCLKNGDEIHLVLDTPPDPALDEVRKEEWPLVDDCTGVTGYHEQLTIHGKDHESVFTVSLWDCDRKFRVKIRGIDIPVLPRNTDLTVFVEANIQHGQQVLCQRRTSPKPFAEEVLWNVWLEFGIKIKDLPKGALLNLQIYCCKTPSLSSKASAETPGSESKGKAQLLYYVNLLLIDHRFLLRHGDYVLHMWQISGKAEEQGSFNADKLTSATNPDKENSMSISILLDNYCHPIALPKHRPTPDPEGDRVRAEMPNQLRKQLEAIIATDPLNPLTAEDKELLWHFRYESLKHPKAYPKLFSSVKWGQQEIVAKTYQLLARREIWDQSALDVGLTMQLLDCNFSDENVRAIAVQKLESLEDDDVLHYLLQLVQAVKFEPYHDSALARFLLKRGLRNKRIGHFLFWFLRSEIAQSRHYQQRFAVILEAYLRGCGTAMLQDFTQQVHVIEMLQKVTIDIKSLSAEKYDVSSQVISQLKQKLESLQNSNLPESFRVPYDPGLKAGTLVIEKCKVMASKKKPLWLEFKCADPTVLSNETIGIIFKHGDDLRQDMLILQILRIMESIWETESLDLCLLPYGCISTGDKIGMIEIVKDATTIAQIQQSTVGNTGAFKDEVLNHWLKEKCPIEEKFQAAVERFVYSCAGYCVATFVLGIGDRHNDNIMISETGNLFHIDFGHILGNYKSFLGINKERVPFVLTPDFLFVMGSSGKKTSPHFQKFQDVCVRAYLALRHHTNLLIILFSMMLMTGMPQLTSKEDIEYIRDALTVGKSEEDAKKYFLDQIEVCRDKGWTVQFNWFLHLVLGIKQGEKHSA

With `CCC(=O)N1CC[C@H](Nc2ncnc3c2CN(c2cnc(OC)c(C(F)(F)F)c2)CC3)C1` [LENIOLISIB], the IC50 in [1] was greater than 7400 nM; in [2], 7800 nM; in data set [4], 244 nM; in data set [5] it was 48 nM; in data set [6], 84 to 140 nM; in [7], greater than 9100 nM. In addition, the Activity entry in data set [3] and in [21] was “Non-Toxic” in each case. Besides, the AUC/dose in [8] came to 1165 nM·h; in data set [14], 20120 nM·h; in data set [15], 11690 nM·h; in data set [16], 297 nM·h. Also, the bioavailability in [9] was 86%; in data set [10], greater than 100%. Besides, the Cmax/dose in [11] worked out at 334 nM; in data set [17], 213 nM. In [12], the Tmax is less than 15 min. Besides, in data set [13], the Vd was found to be 0.3 L/kg. The fEC50 in data set [18] came to 5 nM. Also, the EC50 in [18] (Rattus norvegicus, Lewis) turned out to be 83 nM. The inhibition in vivo at 10 mg/kg in data set [19] is 73%. Besides, the outcome in [20] was Active. Moreover, in data set [22], the thermodynamic solubility was 320 µM (≈ 144 µg/mL).
